According to ChEMBL document CHEMBL5154815, “A Series of Substituted Bis-Aminotriazines Are Activators of the Natriuretic Peptide Receptor C” (J Med Chem, 2022):
Activity calls are given as the source filed them. The calls are words filed in the database; no cut-off is given here.

Tests used:
[1] = target: T1, Atrial natriuretic peptide receptor 2 (Homo sapiens) (UniProt P20594); test: Agonist activity at NPRB in human HeLa cells assessed as increased cGMP formation at 1 uM incubated for 30 mins in presence of IBMX by ELISA; assay type: cell-based; details: filed as agonist
T1 sequence (whole entry): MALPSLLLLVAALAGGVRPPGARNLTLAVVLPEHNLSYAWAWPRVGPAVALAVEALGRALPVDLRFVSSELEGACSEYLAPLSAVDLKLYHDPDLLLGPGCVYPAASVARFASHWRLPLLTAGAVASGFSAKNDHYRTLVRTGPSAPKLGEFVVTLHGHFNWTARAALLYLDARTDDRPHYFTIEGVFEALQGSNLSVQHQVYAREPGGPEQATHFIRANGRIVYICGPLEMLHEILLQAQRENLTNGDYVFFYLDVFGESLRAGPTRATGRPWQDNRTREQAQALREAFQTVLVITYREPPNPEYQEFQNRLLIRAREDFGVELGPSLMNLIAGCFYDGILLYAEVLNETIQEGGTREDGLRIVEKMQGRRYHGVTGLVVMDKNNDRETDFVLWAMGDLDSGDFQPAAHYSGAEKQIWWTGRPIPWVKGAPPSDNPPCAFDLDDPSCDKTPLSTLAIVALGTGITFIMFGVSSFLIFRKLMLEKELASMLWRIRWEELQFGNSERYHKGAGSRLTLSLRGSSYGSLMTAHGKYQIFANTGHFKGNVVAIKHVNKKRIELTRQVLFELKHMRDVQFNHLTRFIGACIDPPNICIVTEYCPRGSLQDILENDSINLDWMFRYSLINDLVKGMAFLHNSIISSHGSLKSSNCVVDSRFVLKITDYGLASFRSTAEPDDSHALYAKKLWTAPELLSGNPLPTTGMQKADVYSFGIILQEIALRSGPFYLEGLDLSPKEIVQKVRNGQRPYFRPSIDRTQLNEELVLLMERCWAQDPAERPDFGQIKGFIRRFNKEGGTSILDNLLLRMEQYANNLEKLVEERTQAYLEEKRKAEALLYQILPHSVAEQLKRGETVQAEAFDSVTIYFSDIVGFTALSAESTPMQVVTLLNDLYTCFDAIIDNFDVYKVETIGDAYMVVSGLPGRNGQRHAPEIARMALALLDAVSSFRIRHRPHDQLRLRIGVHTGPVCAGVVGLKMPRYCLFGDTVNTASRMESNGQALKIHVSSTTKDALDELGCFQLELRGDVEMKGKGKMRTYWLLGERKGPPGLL
Method in brief: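 HeLa cells grown in high-glucose DMEM with 10% heat-inactivated bovine serum, penicillin and streptomycin at 5% CO2. Medium was changed on the assay day, then cells equilibrated 4 h. ANP, CNP and cANF4–23 (1 μM) or test compounds (10 μM) were added with IBMX (1 mM) for 30 min. Lysis used 1% Triton-X/0.1 M HCl. Supernatant cGMP was read by ELISA and normalized to BCA protein; points are independent biological replicates.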

[2] = Stability of compound in pooled human plasma assessed as half life measured upto 120 mins by LC/MS/MS analysis; details: 2 h
Cytochrome P450 1A2 = target: T2, Cytochrome P450 1A2 (Homo sapiens, UniProt P05177); test: Inhibition of CYP1A2 in human liver microsomes using phenacetin as substrate preincubated for 10 mins followed by NADPH addition and measured after 10 mins by LC/MS/MS analysis
T2 sequence (P05177 whole entry): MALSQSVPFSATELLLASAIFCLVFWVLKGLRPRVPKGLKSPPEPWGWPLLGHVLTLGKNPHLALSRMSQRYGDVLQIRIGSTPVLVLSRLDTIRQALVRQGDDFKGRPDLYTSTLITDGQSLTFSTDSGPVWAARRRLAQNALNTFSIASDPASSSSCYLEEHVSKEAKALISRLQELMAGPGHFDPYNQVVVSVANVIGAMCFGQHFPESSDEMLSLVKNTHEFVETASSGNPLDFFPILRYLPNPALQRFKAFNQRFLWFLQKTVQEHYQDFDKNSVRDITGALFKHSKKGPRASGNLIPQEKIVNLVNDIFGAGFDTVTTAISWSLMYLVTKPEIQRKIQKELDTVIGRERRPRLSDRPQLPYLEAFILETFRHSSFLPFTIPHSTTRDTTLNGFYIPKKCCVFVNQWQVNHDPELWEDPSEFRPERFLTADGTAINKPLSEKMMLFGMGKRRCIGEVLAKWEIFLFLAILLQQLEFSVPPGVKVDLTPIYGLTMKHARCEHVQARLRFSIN

Cytochrome P450 3A4 [3] = target: T3, Cytochrome P450 3A4 (Homo sapiens, UniProt P08684); test: Inhibition of CYP3A4 in human liver microsomes using testosterone as a substrate preincubated for 10 mins followed by NADPH addition and measured after 10 mins by LC/MS/MS analysis
T3 sequence (P08684 whole entry): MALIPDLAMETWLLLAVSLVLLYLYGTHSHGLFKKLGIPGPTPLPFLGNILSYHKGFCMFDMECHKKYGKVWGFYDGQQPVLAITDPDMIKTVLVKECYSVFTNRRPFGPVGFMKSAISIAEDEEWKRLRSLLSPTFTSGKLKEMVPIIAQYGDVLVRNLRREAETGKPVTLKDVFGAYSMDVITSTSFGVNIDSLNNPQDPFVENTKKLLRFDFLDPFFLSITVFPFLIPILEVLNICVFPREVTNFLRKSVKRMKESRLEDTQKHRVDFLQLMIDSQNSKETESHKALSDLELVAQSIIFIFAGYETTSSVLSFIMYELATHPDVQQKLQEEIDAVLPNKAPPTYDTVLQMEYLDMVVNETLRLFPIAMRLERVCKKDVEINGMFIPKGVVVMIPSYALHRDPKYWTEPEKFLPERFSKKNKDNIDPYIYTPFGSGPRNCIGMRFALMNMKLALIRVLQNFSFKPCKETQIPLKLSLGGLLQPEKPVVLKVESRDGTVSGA

Cytochrome P450 2C19 = Cytochrome P450 2C19 (Homo sapiens, UniProt P33261); test: Inhibition of CYP2C19 in human liver microsomes using S-mephenytoin as substrate preincubated for 10 mins followed by NADPH addition and measured after 20 mins by LC/MS/MS analysis
Cytochrome P450 2C19, sequence (P33261 whole entry): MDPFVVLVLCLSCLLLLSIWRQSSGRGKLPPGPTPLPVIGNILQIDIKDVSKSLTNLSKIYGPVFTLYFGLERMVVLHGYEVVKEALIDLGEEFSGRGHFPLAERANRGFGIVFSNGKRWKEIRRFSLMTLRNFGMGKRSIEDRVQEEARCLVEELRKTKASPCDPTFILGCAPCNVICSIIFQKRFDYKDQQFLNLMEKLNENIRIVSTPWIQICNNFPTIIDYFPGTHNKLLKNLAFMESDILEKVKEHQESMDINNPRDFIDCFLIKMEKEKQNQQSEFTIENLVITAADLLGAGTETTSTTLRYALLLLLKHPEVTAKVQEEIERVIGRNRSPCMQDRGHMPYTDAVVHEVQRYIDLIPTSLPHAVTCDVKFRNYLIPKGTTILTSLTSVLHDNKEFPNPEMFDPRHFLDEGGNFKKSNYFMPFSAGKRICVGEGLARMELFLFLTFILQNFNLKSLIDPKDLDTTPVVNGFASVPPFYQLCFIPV

[4] = Stability in Sprague-Dawley rat hepatocytes assessed as clearance per […] at 1 uM after 20 mins by LC-MS/MS analysis; assay type: ADME, cell-based, Hepatocyte
Cytochrome P450 2C9 = Cytochrome P450 2C9 (Homo sapiens, UniProt P11712); test: Inhibition of CYP2C9 in human liver microsomes using diclofenac as substrate preincubated for 10 mins followed by NADPH addition and measured after 10 mins by LC/MS/MS analysis
Cytochrome P450 2C9, sequence (P11712 whole entry): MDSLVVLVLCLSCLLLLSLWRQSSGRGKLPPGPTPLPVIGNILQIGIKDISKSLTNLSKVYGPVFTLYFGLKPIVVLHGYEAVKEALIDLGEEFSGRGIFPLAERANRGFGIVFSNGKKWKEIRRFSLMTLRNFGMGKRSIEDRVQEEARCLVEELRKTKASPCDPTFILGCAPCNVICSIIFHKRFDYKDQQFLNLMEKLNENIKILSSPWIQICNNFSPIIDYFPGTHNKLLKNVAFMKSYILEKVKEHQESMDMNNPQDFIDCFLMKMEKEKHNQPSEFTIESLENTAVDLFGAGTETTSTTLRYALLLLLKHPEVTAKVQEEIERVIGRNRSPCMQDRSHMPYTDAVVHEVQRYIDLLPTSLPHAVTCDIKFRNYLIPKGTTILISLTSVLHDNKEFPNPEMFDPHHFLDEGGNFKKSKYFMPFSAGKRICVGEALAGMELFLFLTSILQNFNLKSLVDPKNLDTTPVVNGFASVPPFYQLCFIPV

Cytochrome P450 2C8 = target: T4, Cytochrome P450 2C8 (Homo sapiens, UniProt P10632); test: Inhibition of CYP2C8 in human liver microsomes using amodiaquine as a substrate preincubated for 10 mins followed by NADPH addition and measured after 10 mins by LC/MS/MS analysis
T4 sequence (P10632 whole entry): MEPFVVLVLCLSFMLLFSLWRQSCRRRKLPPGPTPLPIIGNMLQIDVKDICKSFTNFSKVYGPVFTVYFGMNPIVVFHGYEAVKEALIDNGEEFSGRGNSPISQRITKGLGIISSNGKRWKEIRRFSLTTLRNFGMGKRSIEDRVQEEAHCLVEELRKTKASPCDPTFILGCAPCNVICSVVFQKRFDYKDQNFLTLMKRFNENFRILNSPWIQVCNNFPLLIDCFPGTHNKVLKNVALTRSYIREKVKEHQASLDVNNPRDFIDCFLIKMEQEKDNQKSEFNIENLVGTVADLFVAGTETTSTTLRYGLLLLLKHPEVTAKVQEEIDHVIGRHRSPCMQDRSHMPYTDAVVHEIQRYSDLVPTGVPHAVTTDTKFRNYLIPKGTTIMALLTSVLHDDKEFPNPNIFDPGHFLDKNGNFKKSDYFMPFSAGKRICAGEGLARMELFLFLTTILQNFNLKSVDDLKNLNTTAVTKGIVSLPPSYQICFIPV

[5] = target: T5, Atrial natriuretic peptide receptor 3 (Homo sapiens, UniProt P17342); test: Binding affinity to CM5 sensor chip immobilized human NPR-C (27 to 541 residues) assessed as dissociation constant by surface plasmon resonance analysis
T5 sequence (P17342 whole entry): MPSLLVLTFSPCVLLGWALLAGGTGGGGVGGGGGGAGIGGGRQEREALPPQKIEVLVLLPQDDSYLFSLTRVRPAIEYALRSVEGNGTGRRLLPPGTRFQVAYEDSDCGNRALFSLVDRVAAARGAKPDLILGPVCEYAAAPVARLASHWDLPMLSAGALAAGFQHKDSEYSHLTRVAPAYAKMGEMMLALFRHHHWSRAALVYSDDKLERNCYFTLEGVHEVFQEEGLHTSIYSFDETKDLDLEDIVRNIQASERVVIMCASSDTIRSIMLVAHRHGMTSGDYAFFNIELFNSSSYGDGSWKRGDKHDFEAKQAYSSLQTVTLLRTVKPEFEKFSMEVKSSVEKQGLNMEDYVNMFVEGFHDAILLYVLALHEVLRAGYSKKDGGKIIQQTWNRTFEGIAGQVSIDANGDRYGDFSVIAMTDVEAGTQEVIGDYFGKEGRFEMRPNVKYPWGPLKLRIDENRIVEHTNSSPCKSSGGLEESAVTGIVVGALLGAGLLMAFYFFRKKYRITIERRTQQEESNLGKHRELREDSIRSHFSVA

[6] = Protein binding in human plasma by equilibrium dialysis assay
[7] = Permeability of the compound in PBS at pH 7.4 incubated for 5 hrs by LC/MS based PAMPA assay; details: pH 7.4, 5 h
[8] = rat, hepatocytes, 20 min, 1 µM
[9] = Solubility of compound in PBS at 10 mM after 3 hrs by UV analysis; details: buffer, 10000 µM
Cytochrome P450 3A4 [10] = target: T3, Cytochrome P450 3A4; test: Inhibition of CYP3A4 in human liver microsomes using midazolam as a substrate preincubated for 10 mins followed by NADPH addition and measured after 20 mins by LC/MS/MS analysis
[11] = target: T6, Atrial natriuretic peptide receptor 3 (Rattus norvegicus, UniProt P41740); test: Agonist activity at NPRC in rat small mesenteric arteries assessed as vasorelaxation by Organ bath assay; assay type: tissue-based, Artery
T6 sequence (P41740 whole entry): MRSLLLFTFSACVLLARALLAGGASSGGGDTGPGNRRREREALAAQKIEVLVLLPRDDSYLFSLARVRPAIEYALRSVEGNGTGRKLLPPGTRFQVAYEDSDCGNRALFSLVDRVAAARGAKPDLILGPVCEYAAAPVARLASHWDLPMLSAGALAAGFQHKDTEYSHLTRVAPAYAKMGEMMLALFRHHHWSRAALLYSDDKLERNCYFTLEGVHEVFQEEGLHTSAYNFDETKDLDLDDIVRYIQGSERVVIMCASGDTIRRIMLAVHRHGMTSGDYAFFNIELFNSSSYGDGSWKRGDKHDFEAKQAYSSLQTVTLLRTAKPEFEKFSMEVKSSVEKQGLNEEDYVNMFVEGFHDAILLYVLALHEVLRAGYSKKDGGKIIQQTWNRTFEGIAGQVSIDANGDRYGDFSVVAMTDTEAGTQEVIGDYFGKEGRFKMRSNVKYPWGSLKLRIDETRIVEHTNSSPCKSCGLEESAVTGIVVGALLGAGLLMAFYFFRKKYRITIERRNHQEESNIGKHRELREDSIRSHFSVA

[12] = target: T6, Atrial natriuretic peptide receptor 3; test: Agonist activity at NPRC in rat aorta assessed as vasorelaxation by Organ bath assay; assay type: tissue-based

Row | Structure (SMILES) | Activity [1] | t1/2 [2] | IC50 (Cytochrome P450 1A2) | IC50 (Cytochrome P450 3A4 [3]) | IC50 (Cytochrome P450 2C19) | CLH [4] | IC50 (Cytochrome P450 2C9) | IC50 (Cytochrome P450 2C8) | Kd [5] | PPB [6] | Papp [7] | t1/2 [8] | solubility [9] | IC50 (Cytochrome P450 3A4 [10]) | EC50 [11] | EC50 [12]
1 | CC[C@H](C)[C@@H]1NC(=O)[C@H](CCCNC(=N)N)NC(=O)[C@H](CC(=O)O)NC(=O)[C@H](CCSC)NC(=O)[C@H](CCCNC(=N)N)NC(=O)CNC(=O)CNC(=O)[C@H](Cc2ccccc2)NC(=O)[C@@H](NC(=O)[C@H](CO)NC(=O)[C@H](CO)NC(=O)[C@H](CCCNC(=N)N)NC(=O)[C@H](CCCNC(=N)N)NC(=O)[C@H](CC(C)C)NC(=O)[C@@H](N)CO)CSSC[C@@H](C(=O)N[C@@H](CC(N)=O)C(=O)N[C@@H](CO)C(=O)N[C@@H](Cc2ccccc2)C(=O)N[C@@H](CCCNC(=N)N)C(=O)N[C@@H](Cc2ccc(O)cc2)C(=O)O)NC(=O)CNC(=O)[C@H](CC(C)C)NC(=O)CNC(=O)[C@H](CO)NC(=O)[C@H](CCC(N)=O)NC(=O)[C@H](C)NC(=O)CNC1=O | Active |  |  |  |  |  |  |  |  |  |  |  |  |  |  | 
2 | CC(=O)Nc1ccc(Nc2ncnc(N[C@@H](CC(C)C)C(=O)O)n2)cc1 |  | > 60 min | > 50 µM | > 50 µM | > 50 µM | < 6.4 µL/min | > 50 µM | > 50 µM | 220 µM | 85.4% | < 0.001 10^-6 cm/s | 216.8 min | > 71.68 mg/mL | > 50 µM | 22.2 µM | 6.2 µM
